PglD DTNB: inhibitors of Campylobacter jejuni PglD acetyltransferase; purified PglD enzyme, DTNB colorimetric CoA detection; inhibition, % at 12.5 µM; actives 0.098% (n = 360,000); AID 602405; in the data active means inhibition above about 16%, passing the limit was not always enough
DENV2 CPE rescue: protects cells from dengue virus 2 cytopathic effect; DENV2-infected cells, cytopathic effect rescue, plate reader; CPE inhibition, % at 9.99 µM; actives 1.7% (n = 350,000); in the data active means CPE inhibition above about 20%, passing the limit was not always enough; tested in BHK-21 cells;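 further: 0% = median of neutral control wells and 100% = median of positive control wells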
HIV Env fusion: HIV envelope-mediated fusion inhibition; actives 1.1% (n = 360,000); inhibition, % at 12.3 µM; AID 651610; HeLa-JRFL Env/CEM21 cell fusion, luciferase;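 active means mean replicate inhibition score of at least 50 and every replicate individually at or above 50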;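 further: 0% = plate neutral controls and 100% = maraviroc near 300 nM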
Ecoli rRNA inh: selective bacterial rRNA inhibition in E. coli | E. coli WT GFP vs humanized-ribosome RFP mutants, fluorescence, 24 h; stronger effect = lower value; DMSO median 0, no signal -100 | GFP signal change (wild-type ribosome), % (concentration not given with the values) | actives 1.6% (n = 350,000) | AID 720706;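 active means significant combined selectivity score with lowered wild-type GFP, culture density cut under 30%, mutant RFP and density less affected; inactive means any of these conditions unmet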
PGC1a acetyl inh: lowers PGC1a acetylation signal in U2OS cells; actives 0.17% (n = 350,000); AlphaScreen anti-acetyl-lysine; with virally co-expressed GCN5 acetyltransferase; AID 651687; inhibition, % at 15.6 µM;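 active means every replicate shows inhibition of at least 40%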;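 further: 0% = neutral control wells and 100% = positive control wells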
FN deposition inh: fibronectin deposition inhibition; actives 0.086% (n = 350,000); AH1F fibroblasts, Alexa488-fibronectin deposition fluorescence, overnight; inhibition, % at 12.6 µM;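 active means mean inhibition across replicates of 30% or more, regardless of how many single replicates reach that level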;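 further: positive control wells lacked labelled fibronectin entirely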
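Test system: AH1F fibroblast monolayer depositing Alexa488-labelled fibronectin into matrix. Input: 10000 cells per well. Technique: fluorescence, ex 485 nm, em 525 nm. Buffer or medium: DMEM plus 2% serum, read in PBS. Timing: 1 h cell adhesion before compound, then overnight fibronectin incubation. Compound: single dose, pinned. Read-out basis: inhibition from reduced deposited-fibronectin fluorescence.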
Starred values were filed as active, the others as inactive; · = no result shown; ! = not active in a repeat; [ ] = dose if it differs, or a comment. In the library only some 3.5% were active in any assay of this set; here they are far more common.

SMILES	PglD DTNB	DENV2 CPE rescue	HIV Env fusion	Ecoli rRNA inh	PGC1a acetyl inh	FN deposition inh
COc1ccc(NC(=O)Nc2ccc3c(c2)CC(=O)N([C@H](C)CO)C[C@@H](C)[C@H](CN(C)S(=O)(=O)c2ccc(C)cc2)O3)cc1	·	34*	·	-3	2	·
CCOC(=O)c1c(CSc2ccc(CC)cc2)oc2ccc(O)c(CN(C)C)c12	0	-7	56*	-53	·	5
COc1ccc(-c2cc(=O)oc3c(C)c(O)ccc23)cc1	-1	-6	72*	2	1	-3
O=C(C1CC1)N1CC[C@@H]2[C@H](CO)Nc3ccc(-c4cccc(F)c4)cc3[C@@H]21	0	11	·	-8	-1	1
CCC(=O)NC(c1ccccc1OC)c1ccc2cccnc2c1O (stereo not drawn)	·	·	·	·	20	·
O=S(=O)(c1ccccc1)N1CCN(Cc2ccccc2C(F)(F)F)CC1	-3	·	-59	·	-7	-18
COc1cc2c(cc1OC)CN(C(=O)c1cc(S(=O)(=O)N3CCOCC3)ccc1Cl)CC2	-6	·	9	·	·	3
c1ccc(-c2cn(C[C@H]3CC[C@@H]([C@@H]4CC[C@H](Cn5cc(-c6ccccn6)nn5)O4)O3)nn2)nc1	0	-1	-5	14	-5	-12
Cc1noc(C)c1S(=O)(=O)Nc1ccc2c(c1)C(=O)N([C@H](C)CO)C[C@H](C)[C@H](CN(C)C(=O)CCC(F)(F)F)OCCCC[C@@H](C)O2	-1	72*	6[16.7 µM]	2	0	·
Cc1cccc(C2(c3cccc(C)c3)CC2C(=O)Nc2ccc([N+](=O)[O-])cc2O)c1 (stereo not drawn)	·	·	75*	·	·	23
O=C1CCC(=O)NCC/C=C/CCN1	·	·	·	10	·	-1
COc1ccc(CN(C)C[C@@H]2Oc3ccc(NS(=O)(=O)c4ccc(Cl)cc4)cc3C(=O)N([C@H](C)CO)C[C@@H]2C)cc1	1	-6	·	5	0	-5
Cc1ccc(OCc2nnc(SCc3nc4ccccc4[nH]3)n2Cc2ccco2)cc1	9	·	·	·	16	·
O=C(NNc1ccccn1)C(c1ccccc1)c1ccccc1	3	8	-3	1	·	-18
CCCN(CCC)c1ncnc2nc[nH]c12	3	0	62*	-6	37	15
Cc1cccc(N2CCN(Cc3ccc(Br)o3)CC2)c1C	-2	-3	15	-24	·	1
CCCCCn1c(CCNC(=O)c2cccs2)nc2ccccc21	0	6	·	-30*	-1	·
Cc1ccc(SCC(=O)Nc2ccc(-c3nc4ccccc4[nH]3)cc2)cc1	·	38*	·	-2	-26	-6
CN(Cc1ccccc1)S(=O)(=O)c1ccc2[nH]c(=O)oc2c1	-3	-4	-2	-15	-1	3
Cc1cc(C)n2nc(NCc3cccc(Br)c3)nc2n1	0	·	106*	·	·	6
COc1ccc(-c2nnn(CC(=O)N3CCN(c4ccccc4OC)CC3)n2)cc1	9	·	·	·	-25	·
C[C@@H]1CCCCO[C@H](CN(C)C(=O)Cc2ccccc2)[C@@H](C)CN([C@@H](C)CO)C(=O)c2cc(NS(=O)(=O)c3ccc(F)cc3)ccc2O1	3	-3	-13[16.7 µM]	-3	-4	·
CCOC(=O)c1ccc(Nc2ncnc3ccc(C)cc23)cc1	-1	·	·	·	-4	·
